From ChEMBL document CHEMBL1212913, “Quinazolin-4-one derivatives: A novel class of noncompetitive NR2C/D subunit-selective N-methyl-D-aspartate receptor antagonists” (J Med Chem, 2010)

Assays:
[1] = target: Glutamate NMDA receptor; Grin1/Grin2c (Rattus norvegicus, UniProt P35439+Q00961); assay: Antagonist activity at rat recombinant NR1-NR2C receptor expressed in Xenopus oocytes at holding potential of -40mV by two-electrode voltage-clamp electrophysiology; format: functional, cell-based, Oocyte
Outline: (§1)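 Oocytes expressing rat NR1-1a with NR2A, NR2B, NR2C or NR2D, clamped at −40 mV in Ba2+/HEPES recording solution pH 7.4, 23°C. Current evoked by 100 μM glutamate plus 30 μM glycine. Final DMSO 0.05-0.5%, 5-7 inhibitor concentrations, ≥4 oocytes each. IC50 from Hill fit of normalized mean composite data. […] Some NR2A oocytes given BAPTA-AM or K-BAPTA.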

[2] = target: Glutamate NMDA receptor; Grin1/Grin2a (Rattus norvegicus, UniProt P35439+Q00959); assay: Antagonist activity at rat recombinant NR1-NR2A receptor expressed in Xenopus oocytes at holding potential of -40mV by two-electrode voltage-clamp electrophysiology; format: functional, cell-based, Oocyte; outline: as §1
[3] = target: Ionotropic glutamate receptor NMDA 1/2D (Rattus norvegicus, UniProt P35439+Q62645); assay: Antagonist activity at rat recombinant NR1-NR2D receptor expressed in Xenopus oocytes at holding potential of -40mV by two-electrode voltage-clamp electrophysiology; format: functional, cell-based, Oocyte
Outline: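 Oocytes expressing rat NR1-1a with NR2A, NR2B, NR2C or NR2D, clamped at −40 mV in Ba2+/HEPES recording solution pH 7.4, 23°C. Current evoked by 100 μM glutamate plus 30 μM glycine. Final DMSO 0.05-0.5%, 5-7 inhibitor concentrations, ≥4 oocytes each. IC50 from Hill fit of normalized mean composite data. Some NR2A oocytes given BAPTA-AM or K-BAPTA.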

Rattus norvegicus [4] = organism: Rattus norvegicus; assay: Selectivity ratio of IC50 for rat recombinant GLuR1 to IC50 for rat recombinant NR1-NR2D receptor
Outline: (§2)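 Ratio of fitted IC50 values, either NR2A/NR2D or GluR1/NR2D, from two-electrode voltage-clamp Hill fits in oocytes. Where noted, calculated from IC50 values rounded to the nearest μM.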

Glutamate receptor 1 = Glutamate receptor 1 (Rattus norvegicus, UniProt P19490); assay: Antagonist activity at rat recombinant GLuR1 expressed in Xenopus oocytes assessed as inhibition of glutamate-induced current by two-electrode voltage-clamp electrophysiology; format: functional, cell-based, Oocyte
Outline: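 Two-electrode voltage clamp at −40 mV on Xenopus oocytes expressing rat GluR1, perfused with 90 NaCl, 1.0 KCl, 0.5 BaCl2, 0.005 EDTA, 10 HEPES (mM), pH 7.4, 23°C; activated by 100 μM glutamate. From 20 mM DMSO stocks, 5-7 concentrations, ≥4 oocytes each. Hill fit to mean composite curves normalized to control, minimum usually fixed at 0. Response >75% at 100 μM reported as >300 μM.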

[5] = target: Glutamate NMDA receptor; Grin1/Grin2b (Rattus norvegicus, UniProt P35439+Q00960); assay: Antagonist activity at rat recombinant NR1-NR2B receptor expressed in Xenopus oocytes at holding potential of -40mV by two-electrode voltage-clamp electrophysiology; format: functional, cell-based, Oocyte; outline: as §1
Rattus norvegicus [6] = organism: Rattus norvegicus; assay: Selectivity ratio of IC50 for rat recombinant NR1-NR2A receptor to IC50 for rat recombinant NR1-NR2D receptor; outline: as §2

Sequence of Ionotropic glutamate receptor NMDA 1/2D (Q62645 whole entry, other chains not shown): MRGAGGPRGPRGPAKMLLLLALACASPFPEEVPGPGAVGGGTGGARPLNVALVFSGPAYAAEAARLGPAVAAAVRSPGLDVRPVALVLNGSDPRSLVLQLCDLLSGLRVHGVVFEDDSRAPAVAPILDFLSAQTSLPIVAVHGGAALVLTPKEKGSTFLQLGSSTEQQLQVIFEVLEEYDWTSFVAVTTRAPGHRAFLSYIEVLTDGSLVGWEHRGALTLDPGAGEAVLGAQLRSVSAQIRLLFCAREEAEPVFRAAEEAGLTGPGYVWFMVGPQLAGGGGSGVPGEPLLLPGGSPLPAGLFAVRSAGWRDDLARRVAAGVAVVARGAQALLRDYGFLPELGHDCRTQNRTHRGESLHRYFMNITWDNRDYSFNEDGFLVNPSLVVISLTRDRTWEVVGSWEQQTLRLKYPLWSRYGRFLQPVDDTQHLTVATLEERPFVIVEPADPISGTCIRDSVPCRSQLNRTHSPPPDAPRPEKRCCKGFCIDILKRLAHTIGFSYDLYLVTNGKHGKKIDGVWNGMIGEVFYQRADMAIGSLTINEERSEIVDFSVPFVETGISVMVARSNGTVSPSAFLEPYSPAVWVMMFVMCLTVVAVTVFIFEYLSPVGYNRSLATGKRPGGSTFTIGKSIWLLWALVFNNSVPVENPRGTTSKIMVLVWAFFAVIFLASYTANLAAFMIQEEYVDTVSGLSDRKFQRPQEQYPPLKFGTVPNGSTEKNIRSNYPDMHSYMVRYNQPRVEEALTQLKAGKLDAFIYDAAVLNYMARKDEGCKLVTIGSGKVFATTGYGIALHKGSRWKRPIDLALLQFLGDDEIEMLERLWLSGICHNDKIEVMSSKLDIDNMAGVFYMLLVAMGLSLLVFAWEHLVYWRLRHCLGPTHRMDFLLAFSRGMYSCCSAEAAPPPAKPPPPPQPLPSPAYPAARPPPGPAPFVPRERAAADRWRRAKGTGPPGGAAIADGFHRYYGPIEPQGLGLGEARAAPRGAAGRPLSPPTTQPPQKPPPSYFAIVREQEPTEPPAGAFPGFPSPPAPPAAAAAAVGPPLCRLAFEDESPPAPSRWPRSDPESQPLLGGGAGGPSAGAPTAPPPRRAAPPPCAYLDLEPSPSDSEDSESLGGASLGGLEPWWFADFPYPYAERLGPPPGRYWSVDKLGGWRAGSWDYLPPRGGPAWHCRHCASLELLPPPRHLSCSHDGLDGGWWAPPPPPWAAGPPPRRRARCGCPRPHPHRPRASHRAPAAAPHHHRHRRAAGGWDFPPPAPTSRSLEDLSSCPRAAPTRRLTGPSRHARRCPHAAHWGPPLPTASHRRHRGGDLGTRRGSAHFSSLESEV
Sequence of Glutamate receptor 1 (P19490 whole entry, the tested form may be a part): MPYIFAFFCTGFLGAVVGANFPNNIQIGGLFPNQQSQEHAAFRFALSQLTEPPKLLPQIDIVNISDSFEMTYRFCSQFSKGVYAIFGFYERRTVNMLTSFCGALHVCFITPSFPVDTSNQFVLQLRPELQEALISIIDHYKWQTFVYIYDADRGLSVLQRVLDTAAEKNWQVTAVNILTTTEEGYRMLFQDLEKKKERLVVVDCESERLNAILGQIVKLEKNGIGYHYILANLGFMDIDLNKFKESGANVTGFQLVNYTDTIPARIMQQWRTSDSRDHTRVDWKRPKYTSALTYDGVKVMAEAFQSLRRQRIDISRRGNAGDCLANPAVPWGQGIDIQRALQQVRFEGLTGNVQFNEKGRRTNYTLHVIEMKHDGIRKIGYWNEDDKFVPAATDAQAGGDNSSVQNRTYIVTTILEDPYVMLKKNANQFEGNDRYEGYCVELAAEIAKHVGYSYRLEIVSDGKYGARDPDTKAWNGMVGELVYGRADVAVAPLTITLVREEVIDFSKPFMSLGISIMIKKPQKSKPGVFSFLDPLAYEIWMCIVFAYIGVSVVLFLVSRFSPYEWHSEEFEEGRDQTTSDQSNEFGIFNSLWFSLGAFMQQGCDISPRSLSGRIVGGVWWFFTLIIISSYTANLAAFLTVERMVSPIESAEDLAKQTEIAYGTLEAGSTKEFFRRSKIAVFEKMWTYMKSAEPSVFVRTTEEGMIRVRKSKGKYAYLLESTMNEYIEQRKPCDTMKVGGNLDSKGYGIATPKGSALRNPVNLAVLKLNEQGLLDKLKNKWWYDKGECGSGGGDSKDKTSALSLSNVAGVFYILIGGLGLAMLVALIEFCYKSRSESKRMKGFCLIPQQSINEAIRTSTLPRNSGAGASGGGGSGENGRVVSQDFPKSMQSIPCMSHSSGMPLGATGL
Sequence of Glutamate NMDA receptor; Grin1/Grin2b (Q00960 whole entry, other chains not shown): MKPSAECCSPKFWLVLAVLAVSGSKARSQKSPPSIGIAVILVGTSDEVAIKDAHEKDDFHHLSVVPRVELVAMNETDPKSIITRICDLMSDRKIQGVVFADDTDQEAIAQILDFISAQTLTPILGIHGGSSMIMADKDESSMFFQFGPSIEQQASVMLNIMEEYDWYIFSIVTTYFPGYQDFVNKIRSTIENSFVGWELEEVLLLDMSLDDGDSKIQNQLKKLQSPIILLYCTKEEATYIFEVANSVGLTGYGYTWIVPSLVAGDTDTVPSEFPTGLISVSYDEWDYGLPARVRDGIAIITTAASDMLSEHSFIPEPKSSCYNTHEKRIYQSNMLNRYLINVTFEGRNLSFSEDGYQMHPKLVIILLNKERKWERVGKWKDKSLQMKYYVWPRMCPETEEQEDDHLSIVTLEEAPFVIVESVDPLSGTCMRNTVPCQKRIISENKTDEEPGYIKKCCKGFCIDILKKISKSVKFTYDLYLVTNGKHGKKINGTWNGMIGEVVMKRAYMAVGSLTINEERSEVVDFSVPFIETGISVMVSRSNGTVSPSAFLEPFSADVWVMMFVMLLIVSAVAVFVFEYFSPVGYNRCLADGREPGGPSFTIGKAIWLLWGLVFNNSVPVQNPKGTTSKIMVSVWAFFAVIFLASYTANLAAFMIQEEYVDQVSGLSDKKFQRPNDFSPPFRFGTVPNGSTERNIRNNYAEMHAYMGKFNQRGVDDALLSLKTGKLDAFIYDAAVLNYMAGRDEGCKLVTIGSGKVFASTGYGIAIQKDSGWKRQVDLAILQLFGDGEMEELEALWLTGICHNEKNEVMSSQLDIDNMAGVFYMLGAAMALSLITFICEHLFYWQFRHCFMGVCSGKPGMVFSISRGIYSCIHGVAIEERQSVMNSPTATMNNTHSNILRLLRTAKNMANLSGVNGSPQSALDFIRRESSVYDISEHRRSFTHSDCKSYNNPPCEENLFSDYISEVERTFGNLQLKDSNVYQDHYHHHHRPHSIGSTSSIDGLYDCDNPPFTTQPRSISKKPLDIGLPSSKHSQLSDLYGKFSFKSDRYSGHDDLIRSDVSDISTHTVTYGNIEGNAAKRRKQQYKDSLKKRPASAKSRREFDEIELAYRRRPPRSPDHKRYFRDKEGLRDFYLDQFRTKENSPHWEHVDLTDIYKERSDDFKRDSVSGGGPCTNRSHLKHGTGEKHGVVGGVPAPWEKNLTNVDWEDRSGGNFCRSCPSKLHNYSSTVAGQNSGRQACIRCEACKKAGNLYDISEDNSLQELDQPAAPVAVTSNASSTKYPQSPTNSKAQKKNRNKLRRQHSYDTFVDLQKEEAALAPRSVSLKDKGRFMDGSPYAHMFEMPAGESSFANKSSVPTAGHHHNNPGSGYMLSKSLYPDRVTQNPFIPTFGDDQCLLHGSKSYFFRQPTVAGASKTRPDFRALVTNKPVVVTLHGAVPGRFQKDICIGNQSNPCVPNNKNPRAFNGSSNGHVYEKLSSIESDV
Sequence of Glutamate NMDA receptor; Grin1/Grin2c (Q00961 whole entry, other chains not shown): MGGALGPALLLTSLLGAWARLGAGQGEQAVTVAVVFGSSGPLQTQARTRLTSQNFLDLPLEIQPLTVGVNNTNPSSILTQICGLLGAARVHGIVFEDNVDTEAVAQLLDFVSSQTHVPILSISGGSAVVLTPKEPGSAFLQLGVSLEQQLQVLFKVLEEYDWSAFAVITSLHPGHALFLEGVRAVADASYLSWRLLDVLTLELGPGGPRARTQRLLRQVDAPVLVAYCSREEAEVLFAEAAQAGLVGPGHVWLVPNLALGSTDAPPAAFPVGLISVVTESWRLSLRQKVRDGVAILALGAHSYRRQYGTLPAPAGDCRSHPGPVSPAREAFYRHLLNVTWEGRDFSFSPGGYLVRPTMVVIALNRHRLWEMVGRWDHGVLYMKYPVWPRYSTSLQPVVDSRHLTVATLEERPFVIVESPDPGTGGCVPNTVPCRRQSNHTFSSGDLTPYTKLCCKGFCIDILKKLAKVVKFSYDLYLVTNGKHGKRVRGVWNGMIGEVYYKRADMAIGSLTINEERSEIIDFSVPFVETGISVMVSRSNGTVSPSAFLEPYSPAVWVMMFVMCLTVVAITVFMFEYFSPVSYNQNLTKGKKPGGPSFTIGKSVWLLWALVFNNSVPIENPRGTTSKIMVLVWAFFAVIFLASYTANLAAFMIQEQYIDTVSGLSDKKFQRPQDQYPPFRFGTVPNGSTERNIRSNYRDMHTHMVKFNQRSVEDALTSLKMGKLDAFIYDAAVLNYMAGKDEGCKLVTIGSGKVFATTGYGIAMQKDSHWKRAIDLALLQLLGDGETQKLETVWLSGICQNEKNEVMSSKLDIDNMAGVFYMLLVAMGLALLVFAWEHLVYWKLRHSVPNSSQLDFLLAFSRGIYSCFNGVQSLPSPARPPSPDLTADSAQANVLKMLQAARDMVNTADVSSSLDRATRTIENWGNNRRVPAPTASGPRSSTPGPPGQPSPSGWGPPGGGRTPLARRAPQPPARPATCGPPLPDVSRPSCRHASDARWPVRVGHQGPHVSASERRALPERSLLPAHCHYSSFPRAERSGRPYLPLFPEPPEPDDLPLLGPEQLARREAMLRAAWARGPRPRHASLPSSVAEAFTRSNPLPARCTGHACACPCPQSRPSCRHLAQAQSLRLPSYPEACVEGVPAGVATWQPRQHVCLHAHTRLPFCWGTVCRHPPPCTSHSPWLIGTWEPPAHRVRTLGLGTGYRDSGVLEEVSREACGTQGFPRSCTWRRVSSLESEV

Compound	IC50 [1]	IC50 ([2]; read-out: IC50)	IC50 [3]	Ratio IC50 (Rattus norvegicus [4])	IC50 (Glutamate receptor 1)	IC50 ([5]; read-out: IC50)	Ratio IC50 (Rattus norvegicus [6])	IC50 ([2]; oocyte)	IC50 ([5]; oocyte)
COc1ccc2nc(/C=C/c3cccc([N+](=O)[O-])c3)n(-c3ccc(C#N)cc3)c(=O)c2c1	> 300 µM	> 300 µM	> 300 µM	1	> 300 µM	> 300 µM			
COc1ccc2nc(/C=C/c3ccc([N+](=O)[O-])cc3)n(-c3ccc(C(=O)O)cc3)c(=O)c2c1	13 µM	197 µM	7 µM		> 300 µM	206 µM	28		
COc1ccc(/C=C/c2nc3ccccc3c(=O)n2-c2ccc(C(=O)O)cc2)cc1		100 µM	31 µM	8	250 µM	98 µM	3		
COc1ccc2nc(/C=C/c3cccc([N+](=O)[O-])c3)n(-c3ccc(C(N)=O)cc3)c(=O)c2c1	58 µM	> 300 µM	> 300 µM	1	> 300 µM	82 µM			
Cc1ccc(/C=C/c2nc3ccccc3c(=O)n2-c2ccc(C(=O)O)cc2)cc1		41 µM	17 µM		> 300 µM	138 µM	2		
COc1ccc(-n2c(/C=C/c3cccnc3)nc3ccc(I)cc3c2=O)cc1	> 300 µM	> 300 µM	> 300 µM	1	> 300 µM	> 300 µM			
COc1ccc2nc(/C=C/c3cccc(C(=O)O)c3)n(-c3ccc(C(=O)O)cc3)c(=O)c2c1	> 300 µM	> 300 µM	131 µM		> 300 µM	> 300 µM			
O=C(O)c1ccc(-n2c(/C=C/c3cccc([N+](=O)[O-])c3)nc3cccc(Cl)c3c2=O)cc1	22 µM	> 300 µM	14 µM		> 300 µM	110 µM			
N#Cc1ccc(/C=C/c2nc3ccccc3c(=O)n2-c2ccc(C(=O)O)cc2)cc1	28 µM	94 µM	34 µM		> 300 µM	106 µM	3		
O=C(O)c1ccc(-n2c(/C=C/c3ccc(C(F)(F)F)cc3)nc3ccccc3c2=O)cc1		61 µM	15 µM	16	233 µM	55 µM	4		
O=C(O)c1ccc(-n2c(/C=C/c3ccc([N+](=O)[O-])cc3)nc3c(Cl)cc(Cl)cc3c2=O)cc1	9 µM	> 300 µM	6 µM		> 300 µM	> 300 µM			
O=C(O)c1ccc(-n2c(/C=C/c3ccccc3)nc3ccccc3c2=O)cc1		84 µM	33 µM	1	25 µM	85 µM	3		
Cc1cccc(-n2c(/C=C/c3cccnc3)nc3ccc(I)cc3c2=O)c1	241 µM	> 300 µM	> 300 µM	1	> 300 µM	> 300 µM			
Cc1ccc2nc(CCc3ccccc3)n(-c3ccc(C(=O)O)cc3)c(=O)c2c1	184 µM	> 300 µM	282 µM		> 300 µM	78 µM			
O=C(O)c1ccc(-n2c(/C=C/c3cccc([N+](=O)[O-])c3)nc3ccc([N+](=O)[O-])cc3c2=O)cc1	204 µM		90 µM		> 300 µM			Not Active	Not Active
COc1cccc(/C=C/c2nc3ccccc3c(=O)n2-c2ccc(C(=O)O)cc2)c1		24 µM	9 µM	3	27 µM	36 µM	3		
O=C(O)c1ccc(-n2c(/C=C/c3ccc([N+](=O)[O-])cc3)nc3ccc(I)cc3c2=O)cc1	2 µM	> 300 µM	1 µM		> 300 µM	> 300 µM	> 150		
O=C(O)c1ccc(-n2c(/C=C/c3cccc([N+](=O)[O-])c3)nc3ccc(F)cc3c2=O)cc1		36 µM	7 µM	1	7 µM	33 µM	5		
